Arr AP2 block: blocks beta-arrestin peptide binding to AP2 adaptin | FITC-arrestin peptide / GST-AP2 beads, flow cytometry; AP2 beta2 appendage carries R879A mutation | inhibition, % at 10 µM | hit rate 0.31% among 340,000 | AID 504490;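 active = inhibition above a set limit, near 3 SD of compounds lacking own fluorescence, cut at about 54% in these data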;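 also: plate controls were DMSO wells for no effect and 5 µM unlabelled arrestin peptide for full effect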
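Assay system: GST-AP2 R879A bound to glutathione beads, E. coli-expressed; Medium: PBS with 0.05% Tween 20 and 0.1% BSA; Also added: fluorescein-tagged arrestin peptide at 50 nM final; Timing: 12 min plus 1 h, RT; Measured by: flow cytometry, FL1 (488/535 nm); Evaluation: percent drop in bead-associated FITC signal.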
sPLA2-III inh: Blocks human group III sPLA2 activity; QFRET BODIPY PC-A2 liposome hydrolysis, fluorescence; hit rate 0.56% among 370,000; Q9NZ20; AID 743126; inhibition, % at 12.2 µM;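 active = inhibition above mean plus 3 SD of compounds lying within the high and low control bounds, cut at about 19% in these data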;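 also: 0% = median of test compound wells and 100% = no enzyme DMSO wells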
HTR2A ag: mouse HTR2A agonism via beta-arrestin recruitment. P35363. CHO-K1 mHTR2A beta-arrestin complementation, luminescence; percent of 30 µM serotonin response. activation, % at 7.6 µM. hit rate 0.66% among 360,000;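 active = activation above a run cutoff, the mean activation of all tested compounds plus 3 SD, cut at about 14% in these data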;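 also: 0% = plate median of compound wells and 100% = 30 µM serotonin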
PfM18AAP inh: PfM18AAP enzyme inhibition. hit rate 1.2% among 290,000. recombinant PfM18AAP, H-Glu-NHMec fluorogenic cleavage. AID 1822. inhibition, % at 7.35 µM;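 active = inhibition above the campaign mean inhibition over all tested compounds plus 3 SD, cut at about 28% in these data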;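 also: 0% = plate median of test compound wells and 100% = 2 mM ZnCl2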
NRP1-CendR mod: modulators of CendR peptide binding to human neuropilin-1; FAM-RPARPAR peptide binding to NRP-1, fluorescence polarization; inhibition, % at 25 µM; hit rate 0.85% among 360,000;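 active = inhibition or corrected inhibition above about 18%, plus a signal ratio from 0.5 to 1.5, limit read from the data, passing the limit was not always enough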
Lipid droplet: modulators of hepatic lipid droplet formation; hit rate 0.4% among 240,000; AML12 mouse hepatocytes, oleate lipid droplets, BODIPY imaging; inhibition, % at 6.5 µM;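 active = lipid droplet intensity inhibited by at least 50%, with more than 500 cells counted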
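Material: mouse AML12 hepatocyte cell line, fixed after treatment; Timing: compound with oleate, overnight; Technique: high-content imaging of BODIPY-stained droplets and DAPI nuclei; Probe or stimulus: oleate, 100 µM final; Dosing: compound at 6.5 µM only.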
sPLA2 confirm: human GIII-sPLA2 inhibition, confirmation; shares compounds with sPLA2-III inh; recombinant hGIII-sPLA2, BODIPY PC-A2 QFRET fluorescence; inhibition, % at 12.2 µM; hit rate 34% among 2,000; AID 743280;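 active = mean inhibition across triplicates above the hit cutoff set in the earlier primary screen, cut at about 19% in these data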;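 also: 0% = enzyme with DMSO and 100% = DMSO wells lacking enzyme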
535nm interf: 535nm fluorescence interference, HGIII-sPLA2 counter-screen; shares compounds with sPLA2-III inh; BODIPY FL product fluorescence interference, QFRET; inhibition, % at 12.2 µM; hit rate 8.5% among 2,000; AID 743282;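 active = average inhibition above the solvent-only control mean plus 3 SD, cut at about 6% in these data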;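 also: 0% = DMSO with substrate plus product and 100% = DMSO with substrate alone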
BODIPY interf DR: 535nm optical interference dose response, HGIII-sPLA2 counter-screen | shares compounds with sPLA2-III inh | BODIPY FL product fluorescence interference, cell-free | IC50, µM | 240 tested, under 10 active;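 active = IC50 at or below 10 µM; inactive = IC50 above 10 µM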
* = called active by the depositor; . = no result shown; ! = not active in a repeat. A selection: hits, their analogues and other compounds. The true share with any hit is near 3.3%.

SMILES	Arr AP2 block	sPLA2-III inh	HTR2A ag	PfM18AAP inh	NRP1-CendR mod	Lipid droplet	sPLA2 confirm	535nm interf	others
Cc1ccc(/C=N/NC(=O)c2ccc3nc[nH]c3c2)o1	6	21*	7	-4	-1	-4	2	-2
O=C(NCCCn1ccnc1)c1ccco1	-2	-1	-1	1	-9	3	.	.
C[C@@H]1CN([C@H](C)CO)C(=O)CCCn2nncc2CO[C@@H]1CN(C)C(=O)c1ccccc1	.	21*	9	.	-2	.	-1	-5
CCOc1ccc(C(C)NC(=S)NC2CCCCC2)cc1OCC (configuration not stated)	5	13	0	-1	7	-1	.	.
COc1ccc(C(=O)NNC(=S)NC(=O)/C=C/c2cccs2)cc1	-17	0	-1	4	-2	-29	.	.
CC(C)NC(=O)c1cc(C2CCCCN2S(=O)(=O)c2cccc3cccnc23)on1 (configuration not stated)	.	3	-6	.	7	.	.	.
FC(F)(F)c1ccccc1CN1CCCc2nc(-c3ccc(Br)cc3)ccc21	.	22*	.	.	.	.	14	4
CCOc1cccc2sc(NC(=O)CC)nc12	24	1	4	6	0	24	.	.
COc1cccc(/C=C2/SC(=S)N(CC(=O)NNC(=O)c3ccccc3O)C2=O)c1	2	23*	2	25	-4	4	22*	-8
CS(=O)(=O)c1sc(C#N)c2c1C(=O)CC(c1ccccc1)C2 (configuration not stated)	6	9	-10	-41	1	-1	.	.
CCCCSc1nnc(-c2ccc(C)cc2)c2ccccc12	0	24*	1	5	-7	3	-1	-11
CCCCC(=O)Nc1ccc(C(=O)NNC(=S)NC(=O)c2cccs2)cc1	-2	24*	-1	5	2	-6	28*	-28	BODIPY interf DR=>122
COc1ccc(NC(=O)C2CCN(S(=O)(=O)c3ccc(OC)c(OC)c3)CC2)cc1	3	-12	2	-2	5	9	.	.
COc1ccc(OC)c(NC(=O)Nc2nc(C(N)CCc3ccccc3)cs2)c1 (configuration not stated)	.	23*	-10	.	-1	.	13	-14
O=C(/C=C/c1cccs1)NC(=S)NNC(=O)c1ccccc1O	27	42*	3	14	-1	1	32*	3	BODIPY interf DR=>122
COc1ccc(NC(=S)NNC(=O)c2nnn(-c3ccccc3)c2C)cc1	-5	35*	-5	11	-3	.	42*	-1	BODIPY interf DR=>122
CCC(C)NC(=O)c1ccc(NC(=O)C2=C(C)OCCS2)cc1 (configuration not stated)	25	21*	-2	0	4	1	-1	-7
CC(=O)c1cc(-c2ccccc2)n(CC(=O)NCc2ccc(F)cc2)c1C	.	0	.	.	.	.	.	.
Cc1cccc(Cn2cc(COC(=O)NCCc3ccccc3)nn2)c1	.	-5	.	.	.	.	.	.
CCOc1ccccc1C(=O)N(Cc1ccco1)C1CCS(=O)(=O)C1 (configuration not stated)	-13	2	0	10	8	.	.	.
Cc1nc2ccc(C(=O)NCCc3c[nH]c4ccccc34)cn2c1N(C)C(=O)CCc1ccccc1	.	-58	-2	.	2	.	.	.
CC(=O)N1CCN(c2ccc(NCc3ccccc3)cc2)CC1	25	0	-6	2	15	.	.	.
CC(=O)c1ccc(NC(=O)C(C)Sc2nnc(C3CC3)n2C2CC2)cc1 (configuration not stated)	17	14	-2	.	8	.	.	.
CCCOc1ccc(/C=N/NC(=S)Nc2ccccc2[N+](=O)[O-])c(O)c1	.	37*	.	14	.	3	56*	12*
CCc1c(-c2n[nH]c(=S)n2Cc2ccccc2)csc1C	-18	20*	-3	13	-2	.	33*	3	BODIPY interf DR=>122
SMILES	Arr AP2 block	sPLA2-III inh	HTR2A ag	PfM18AAP inh	NRP1-CendR mod	Lipid droplet	sPLA2 confirm	535nm interf	others
CCOc1ccccc1NC(=O)C(OC(=O)c1ccccc1O)c1ccccc1 (configuration not stated)	1	22*	2	-5	-1	8	-18	-11
O=C(C(=O)N1CCC(CNC(=O)c2cccs2)CC1)c1cc2ccccc2o1	.	13	.	.	.	.	.	.
O=C(CSc1nc2sc3c(c2c(=O)n1-c1ccc(Cl)cc1)CCCC3)c1ccccc1Cl	.	1	.	.	.	.	.	.
Cc1cc2c(cc1C)N(C(=O)CSc1nncn1C)C(C)(C)c1ssc(=S)c1-2	6	34*	-2	28	6	-42	12	-23
CN(C)C(=O)CSc1nnc(-c2ccc(F)cc2)c2ccccc12	-1	4	0	2	-109	-11	.	.
COc1cc(C(=O)NC(=S)NNC(=O)c2cnccn2)cc(OC)c1OC	2	21*	4	10	1	2	10	-6
CC(C)C(=O)N(c1ccc2oc(=O)sc2c1)S(=O)(=O)c1ccccc1	26	-14	7	-4	-12	-6	.	.
Cc1nc2ccccc2n1CSc1ccccc1	9	21*	1	6	6	-7	2	-10
O=C(Nc1oc2ccccc2c(=O)c1-c1ccc(Cl)cc1)c1ccco1	20	-2	-2	3	-3	-7	.	.
CCCC(=O)NC(c1ccc(Cl)cc1)c1ccc2cccnc2c1O (configuration not stated)	4	22*	-3	1	6	-26	24*	-5
CCN(CC)c1ccc(N=Nc2nn(C)c(C)c2[N+](=O)[O-])cc1	6	23*	-3	4	-4	-1	39*	4	BODIPY interf DR=>122
CC1=C(C(=O)N2CCCCCC2)CC(CC(=O)NC2CCCC2)C(=O)N1Cc1ccccc1 (configuration not stated)	.	6	12	.	6	.	.	.
CC[n+]1c(/C=C(\C)Nc2ccccc2)sc2ccccc21	16	8	-4	21	-5	-2	.	.
CC(C)Oc1ccc(CC(=O)NNC(=S)Nc2ccccc2)cc1	-4	29*	7	-10	-2	-8	30*	-5	BODIPY interf DR=>122
Nc1ccc(C(=O)N/N=C\c2cc(N=Nc3cccc4ccccc34)ccc2O)cc1	-4	34*	-1	-1	-3	.	38*	8.2*
C[C@@H]1CN([C@H](C)CO)C(=O)CCCn2nncc2CO[C@H]1CN(C)C(=O)c1ccc(N2CCN(C)CC2)cc1	.	19*	1	.	-12	.	-7	-12
Cc1ccc(NC(=O)CN2C(=O)N/C(=C\c3ccco3)C2=O)cc1	2	4	-3	.	-16	.	.	.
N#Cc1c(SCC(N)=O)nsc1SCc1ccc(Cl)cc1	12	30*	-1	-6	0	-4	9	-10
S=c1[nH]nc(-c2n[nH]c3c2CCC3)n1N=Cc1c[nH]c2ccccc12	.	1	.	.	.	.	.	.

Source: PubChem
